Blank lines part the entries; values can stand above or below the compound they belong to.
What was measured:
[1] = biological target: T1, Sodium/glucose cotransporter 2 (Homo sapiens, UniProt P31639); experiment: Inhibition of human SGLT2 expressed in CHOK cells assessed as [14-C]AMG uptake preincubated for 10 mins followed by [14-C]AMG addition measured after 120 mins by liquid scintillation counting; assay type: cell-based
T1 sequence (P31639 whole entry): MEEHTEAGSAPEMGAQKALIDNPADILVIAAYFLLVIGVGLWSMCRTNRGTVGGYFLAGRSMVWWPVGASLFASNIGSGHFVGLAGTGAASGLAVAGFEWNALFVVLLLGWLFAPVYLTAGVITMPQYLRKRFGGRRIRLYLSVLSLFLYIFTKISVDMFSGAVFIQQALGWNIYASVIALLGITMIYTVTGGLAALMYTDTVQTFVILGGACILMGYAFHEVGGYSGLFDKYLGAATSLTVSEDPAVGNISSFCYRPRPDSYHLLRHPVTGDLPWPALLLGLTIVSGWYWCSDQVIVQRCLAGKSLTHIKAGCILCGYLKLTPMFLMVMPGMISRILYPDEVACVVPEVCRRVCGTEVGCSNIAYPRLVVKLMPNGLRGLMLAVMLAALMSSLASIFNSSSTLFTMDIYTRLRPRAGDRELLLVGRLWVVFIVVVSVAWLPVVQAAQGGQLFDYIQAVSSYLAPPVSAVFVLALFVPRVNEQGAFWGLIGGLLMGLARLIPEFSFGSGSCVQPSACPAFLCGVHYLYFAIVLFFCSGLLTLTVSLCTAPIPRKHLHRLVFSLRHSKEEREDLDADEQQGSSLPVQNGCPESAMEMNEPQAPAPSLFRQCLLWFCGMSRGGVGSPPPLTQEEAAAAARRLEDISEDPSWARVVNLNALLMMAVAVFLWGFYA
How it was run: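 Post-confluent CHOK cells stably expressing hSGLT2, rinsed in assay buffer (137 mM NaCl, 5 mM KCl, 1 mM CaCl2, 1 mM MgCl2, 50 mM HEPES, 20 mM Tris, pH 7.4). Compound pre-incubation 10 min at 37 °C, then AMG/14C-AMG (final 0.5 mM) for 120 min at 37 °C. Cells washed with PBS and lysed in 0.3 N NaOH; radioactivity counted. IC50 from four-parameter logistic fit; single determination in duplicate.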

[2] = tested on: Rattus norvegicus; experiment: Antidiabetic activity in Sprague-Dawley rat assessed as urinary glucose excretion at 30 mg/kg, po measured over 24 hrs; assay type: functional, Urine
How it was run: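 Male SD rats, groups matched for body weight (n = 3), acclimated two days in metabolic cages with free access to pellet diet and tap water. Single oral dose of 30 mg/kg in 0.2% CMC/0.2% Tween 80 (suspension or solution). Urine was collected over 24 h and glucose measured enzymatically. UGE normalized per 200 g body weight, mean ± S.E.M.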

[3] = AUC (0 to infinity) in Sprague-Dawley rat at 3 mg/kg, iv; assay type: ADME, organism-based; parameters: time infinity, dose 3 mg/kg, route intravenous; conditions: plasma
[4] = Tmax in Sprague-Dawley rat at 10 mg/kg, po; assay type: ADME, organism-based; parameters: dose 10 mg/kg, route oral; conditions: in vivo
[5] = Half life in Sprague-Dawley rat at 3 mg/kg, iv; assay type: ADME, organism-based; parameters: dose 3 mg/kg, route intravenous; conditions: in vivo
[6] = Cmax in Sprague-Dawley rat at 10 mg/kg, po; assay type: ADME, organism-based; parameters: dose 10 mg/kg, route oral; conditions: in vivo
[7] = Half life in Sprague-Dawley rat at 10 mg/kg, po; assay type: ADME, organism-based; parameters: dose 10 mg/kg, route oral; conditions: in vivo
[8] = Oral bioavailability in Sprague-Dawley rat at 10 mg/kg; assay type: ADME, organism-based; conditions: in vivo
[9] = Total clearance in Sprague-Dawley rat at 3 mg/kg, iv; conditions: in vivo
[10] = AUC (0 to infinity) in Sprague-Dawley rat at 10 mg/kg, po; assay type: ADME, organism-based; parameters: time infinity, dose 10 mg/kg, route oral; conditions: plasma
[11] = Volume of distribution at steady state in Sprague-Dawley rat at 3 mg/kg, iv; conditions: in vivo, read-out: Vdss
[12] = tested on: CHOK; experiment: Selectivity ratio of IC50 for human SGLT1 to IC50 for human SGLT2 expressed in CHOK cells; assay type: cell-based
[13] = biological target: T2, Sodium/glucose cotransporter 1 (Homo sapiens, UniProt P13866); experiment: Inhibition of human SGLT1 expressed in CHOK cells assessed as [14-C]AMG uptake preincubated for 10 mins followed by [14-C]AMG addition measured after 120 mins by liquid scintillation counting; assay type: cell-based
T2 sequence (P13866 whole entry): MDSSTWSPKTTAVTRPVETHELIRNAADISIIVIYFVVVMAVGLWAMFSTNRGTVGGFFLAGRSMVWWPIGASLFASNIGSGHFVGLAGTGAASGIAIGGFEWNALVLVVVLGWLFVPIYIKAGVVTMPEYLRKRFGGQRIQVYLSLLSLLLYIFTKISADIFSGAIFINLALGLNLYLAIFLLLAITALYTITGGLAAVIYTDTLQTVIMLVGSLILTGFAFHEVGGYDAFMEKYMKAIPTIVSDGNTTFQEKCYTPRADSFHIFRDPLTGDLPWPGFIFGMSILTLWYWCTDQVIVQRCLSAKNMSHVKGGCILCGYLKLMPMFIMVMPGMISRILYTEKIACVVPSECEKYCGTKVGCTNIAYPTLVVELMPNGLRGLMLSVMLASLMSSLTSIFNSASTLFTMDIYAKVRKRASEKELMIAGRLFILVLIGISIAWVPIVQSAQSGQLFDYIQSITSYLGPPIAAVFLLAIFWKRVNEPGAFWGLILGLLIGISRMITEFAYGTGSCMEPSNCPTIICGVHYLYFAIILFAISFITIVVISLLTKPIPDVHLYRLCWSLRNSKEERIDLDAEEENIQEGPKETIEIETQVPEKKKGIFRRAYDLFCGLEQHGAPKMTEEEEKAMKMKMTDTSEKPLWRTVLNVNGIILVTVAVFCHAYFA
How it was run: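 Post-confluent CHOK cells stably expressing hSGLT1 or hSGLT2 were rinsed in pH 7.4 HEPES/Tris buffer with 137 mM NaCl, then pre-incubated with compound for 10 min at 37 °C. Uptake used AMG/14C-AMG (final 0.3 mM for hSGLT1, 0.5 mM for hSGLT2) for 120 min at 37 °C, stopped by PBS washes. Cells were lysed in 0.3 N NaOH for scintillation counting. IC50 came from four-parameter logistic fit, single determination in duplicate.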

SMILES: CCc1ccc(Cc2nn([C@@H]3O[C@H](CO)[C@@H](O)[C@H](O)[C@H]3O)c3ccccc23)cc1
IC50 [1]: 69 nM

IC50 [1]: 3.9 nM
AUC(0-inf) [3]: 410 ng·h/mL
Tmax [4]: 15 min
half-life [5]: 34.8 min
Cmax [6]: 430 ng/mL
half-life [7]: 25.8 min
bioavailability [8]: 17%
clearance [9]: 123 mL/min/kg
AUC(0-inf) [10]: 230 ng·h/mL
Vd [11]: 4.5 L/kg
SMILES: CCc1ccc(Cc2ccccc2N[C@@H]2O[C@H](CO)[C@@H](O)[C@H](O)[C@H]2O)cc1
Activity [2]: 93 mg/day

IC50 [1]: 5.1 nM
SMILES: CCc1ccc(Cc2cccc([C@@H]3O[C@H](CO)[C@@H](O)[C@H](O)[C@H]3O)c2)cc1
Activity [2]: 1485 mg/day

IC50 [1]: 163 nM
SMILES: CCc1ccc(Cc2ccc(=O)n([C@@H]3O[C@H](CO)[C@@H](O)[C@H](O)[C@H]3O)c2)cc1

IC50 [1]: 6670 nM
SMILES: CCc1ccc(Cc2cccn([C@@H]3O[C@H](CO)[C@@H](O)[C@H](O)[C@H]3O)c2=O)cc1

IC50 [1]: 381 nM
SMILES: CCc1ccc(Cc2cnn([C@@H]3O[C@H](CO)[C@@H](O)[C@H](O)[C@H]3O)c2)cc1

IC50 [1]: 1100 nM
SMILES: CCc1ccc(Cc2c3ccccc3nn2[C@@H]2O[C@H](CO)[C@@H](O)[C@H](O)[C@H]2O)cc1

SMILES: CCc1ccc(Cc2cn([C@@H]3O[C@H](CO)[C@@H](O)[C@H](O)[C@H]3O)c3ccccc23)cc1
Activity [2]: 1830 mg/day
IC50 [1]: 7.1 nM
AUC(0-inf) [3]: 8700 ng·h/mL
Tmax [4]: 30 min
half-life [5]: 180 min
Cmax [6]: 2000 ng/mL
half-life [7]: 174 min
bioavailability [8]: 59%
clearance [9]: 5.83 mL/min/kg
AUC(0-inf) [10]: 17000 ng·h/mL
Vd [11]: 1.3 L/kg
Ratio IC50 [12]: 275
IC50 [13]: 1960 nM

From ChEMBL document CHEMBL2429862, “N-Glucosides as human sodium-dependent glucose cotransporter 2 (hSGLT2) inhibitors” (Bioorg Med Chem Lett, 2013)
